Assay [1] in a line: inhibitors of TNFa-induced NFkB p65 translocation, primary screen, imaging, HUVEC, MLSMR starter and 10KST1 sets (AID 438;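 active = inhibition above 20% together with a positive visual image hit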;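 also: compound added about 3h40 before a 20 min TNFalpha stimulation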;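 as to inhibition: signal is the nuclear over cytoplasmic p65 intensity ratio per well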). The conditions noted are these: HUVEC TNFa-induced p65 nuclear translocation; cell count: measured here: nuclei count (cytotoxicity indicator), at 2.08 µM; inhibition: at 2 µM, stronger effect = higher value, 0% TNFa-plus-vehicle, 100% no-TNFa wells.
A short description of assay [2]: inhibitors of mutant huntingtin aggregation, primary screen, imaging, exon1htt(103Q)mCFP cells, high-content imaging (AID 483;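 active = visual image review flags a hit and inhibition of aggregation exceeds 20%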;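 also: compound exposure lasted 3 days before fixation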;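 as to nuclei count: percent of the per-plate median nuclei count of sample wells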). The note with it: exon1htt(103Q)mCFP cell line, aggregate imaging, at 2 µM; inhibition of aggregation: stronger effect = higher value; nuclei count: measured here: cell count, toxicity.
Assay [3] can be described thus: inhibitors of E-selectin induction by TNFa, primary screen, imaging, HUVEC, immunofluorescence, MLSMR starter and 10KST1 sets (AID 487;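 active = visually confirmed hit in the image check and inhibition above 20%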;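 as to inhibition: signal is fraction of cell area covered by stained E-selectin grains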;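 as to nuclei count: 100% = median nuclei count of all wells on the same plate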). The conditions noted are these: HUVEC TNFalpha-induced E-selectin immunofluorescence imaging, at 2 µM; inhibition: stronger effect = higher value; nuclei count: measured here: cell number, toxicity.
The target of assay [4] is Voltage-gated potassium channel subunit beta-2 (Rattus norvegicus) (UniProt P62483). As to the kind of experiment: KvBeta enzyme negative modulators, primary screen, biochemical, NADPH fluorescence (AID 622;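 active = fluorescence slope higher than the sample average by over 3 SD, cut at about -0.22 in these data, passing the limit was not always enough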;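 also: slope of raw intensity against log time taken from 70 to 1610 s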). The conditions noted are these: recombinant KvBeta, 4-cyanobenzaldehyde reduction, at 10 µM, stronger effect = higher value.
For assay [5] the target is unchanged. As to the kind of experiment: KvBeta positive modulators, primary screen, biochemical, NADPH fluorescence (AID 623;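 active = NADPH fluorescence slope more negative than the mean of all samples by about 3 SD, 99.7% confidence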;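 also: fluorescence intensity change per second fitted from 20 to 320 s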). The note with it: Recombinant KvBeta, NADPH fluorescence decrease slope, 10 min; at 10 µM; stronger effect = lower value.
Assay [6] addresses Muscarinic acetylcholine receptor M4 (Homo sapiens) (UniProt P08173). In words: compounds altering M4/GIRK thallium flux, either direction, primary screen, M4 allosteric agonist project, cell-based, HEK293 M4/GIRK, BTC-AM (AID 625;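 active = fluorescence slope after compound addition differing from the mean of all tested samples at 99.7% confidence, mostly higher but some lower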;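 also: thallium influx through GIRK channels coupled to M4 in HEK293 cells with BTC-AM dye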). The note with it: at 10 µM, actives lie on both sides. In short, it runs like this:
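Material – HEK293 cells with M4 receptor and GIRK channels · Buffer or medium – pH 7.3 thallium assay buffer · Doses – one dose, 10 µM final · Timing – cells overnight at 37 °C, BTC-AM loading 1 h, reads 2 min total · Measured by – kinetic fluorescence with BTC-AM dye · Controls – carbachol and DMSO controls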

The nature of assay [7]: inhibitors of Sendai virus-induced IRF3 signaling, primary screen, TLR/RLR signaling modifier project, cell-based, Sendai virus stimulus, luciferase, 10K MLSCN set (AID 602276;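 active = inhibition at or above 50% at 10 µM; inactive = inhibition below 50%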;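 also: firefly luciferase from ISG56 promoter only with Renilla not read in this screen; 0% = Sendai virus plus DMSO and 100% = medium plus DMSO without virus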). The note with it: HEK293 RL24 IRF3 luciferase reporter, at 10 µM, stronger effect = higher value.
The nature of assay [8]: inhibitors of poly I:C-induced TLR3 signaling, primary screen, cell-based, poly I:C stimulus, luciferase, 10K MLSCN set (AID 602277). The note with it: HEK293-TLR3 RL24 IRF3 luciferase reporter, at 10 µM, stronger effect = higher value. Background: A reporter such as luciferase makes a cellular process visible.
Assay [9] deals with Alpha-2C adrenergic receptor (Homo sapiens) (UniProt P18825). As to the kind of experiment: modulators of alpha2C/GIRK thallium flux, primary screen, cell-based, HEK293 alpha2C/GIRK1/2 (AID 624;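 active = fluorescence slope after compound addition differing from the mean of all screened samples at 99.7% confidence, in either direction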;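 also: slope of fluorescence ratio to pre-addition baseline per second over 15 to 24 s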). The conditions noted are these: thallium flux BTC fluorescence, at 10 µM, actives lie on both sides.
Assay [10] is described as follows: inhibitors of larval lipid processing in zebrafish, primary screen, whole organism, PED6 fluorescence, gall bladder and intestine (AID 686;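 active = a full or partial loss of lipid-probe fluorescence in the fish gall bladder, intestine or both, judged by eye; inactive = no fluorescence loss, or compound toxic to the fish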;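 also: larvae 5 to 7 days old with five fish per well; signal comes from phospholipase A2 cleavage of quenched PED6 carried via bile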). The note with it: Zebrafish larvae PED6 lipid processing, fluorescence scoring; screened at 20 µM (by protocol). In short, it runs like this: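 system = live zebrafish larvae aged 5-7 days, whole organism | probe or stimulus = ingested quenched lipid PED6 at 100 nM | doses = 20 µM single dose | timing = overnight exposure | detection = fluorescence microscopy with visual scoring of gall bladder and intestine | read-out = visual per-well fluorescence inhibition score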

Calls of active or inactive are those of the source.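 The calls were made as follows, unless noted: active = inhibition of the reporter signal at or above 50%; inactive = inhibition below 50%.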

Chain of Muscarinic acetylcholine receptor M4 (Homo sapiens) (P08173 whole entry, looked up): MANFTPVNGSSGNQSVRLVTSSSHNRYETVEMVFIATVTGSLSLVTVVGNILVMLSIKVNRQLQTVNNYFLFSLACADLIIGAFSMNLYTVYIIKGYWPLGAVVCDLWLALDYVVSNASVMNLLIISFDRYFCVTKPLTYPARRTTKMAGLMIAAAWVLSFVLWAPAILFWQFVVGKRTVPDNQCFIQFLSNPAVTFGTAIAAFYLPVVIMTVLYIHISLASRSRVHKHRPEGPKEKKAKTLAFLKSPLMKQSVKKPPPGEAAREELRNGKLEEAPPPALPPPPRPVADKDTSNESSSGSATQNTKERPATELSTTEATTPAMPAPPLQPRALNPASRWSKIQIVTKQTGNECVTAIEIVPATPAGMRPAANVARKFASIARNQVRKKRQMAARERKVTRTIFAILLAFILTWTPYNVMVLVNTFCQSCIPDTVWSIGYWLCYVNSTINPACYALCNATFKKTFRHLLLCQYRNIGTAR
Chain of Voltage-gated potassium channel subunit beta-2 (Rattus norvegicus) (P62483 whole entry, looked up): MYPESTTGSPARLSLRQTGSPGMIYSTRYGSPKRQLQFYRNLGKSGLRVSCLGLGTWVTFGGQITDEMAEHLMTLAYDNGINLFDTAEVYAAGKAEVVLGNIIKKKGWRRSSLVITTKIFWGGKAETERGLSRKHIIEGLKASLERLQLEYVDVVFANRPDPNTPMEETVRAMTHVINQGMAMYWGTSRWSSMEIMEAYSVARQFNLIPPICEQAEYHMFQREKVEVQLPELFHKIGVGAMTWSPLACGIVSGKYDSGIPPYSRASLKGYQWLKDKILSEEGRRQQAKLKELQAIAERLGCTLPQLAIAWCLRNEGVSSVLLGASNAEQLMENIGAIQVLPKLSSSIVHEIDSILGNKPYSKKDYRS
Chain of Alpha-2C adrenergic receptor (Homo sapiens) (P18825 whole entry, looked up): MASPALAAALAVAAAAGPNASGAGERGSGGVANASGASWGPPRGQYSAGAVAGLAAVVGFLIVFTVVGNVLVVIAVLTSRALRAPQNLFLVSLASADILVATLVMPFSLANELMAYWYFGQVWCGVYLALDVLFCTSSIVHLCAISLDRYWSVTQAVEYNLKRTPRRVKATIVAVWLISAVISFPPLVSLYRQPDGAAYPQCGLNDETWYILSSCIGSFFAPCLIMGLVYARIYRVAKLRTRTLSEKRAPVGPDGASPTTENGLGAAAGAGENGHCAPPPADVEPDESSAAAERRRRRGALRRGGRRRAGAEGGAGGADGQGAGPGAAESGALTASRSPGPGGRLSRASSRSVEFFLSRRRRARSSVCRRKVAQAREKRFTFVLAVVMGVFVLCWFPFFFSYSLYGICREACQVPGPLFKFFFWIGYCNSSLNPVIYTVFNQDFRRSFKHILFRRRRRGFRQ

In general, inhibition refers to the relative decrease from the control value, in per cent. As for `CCCCN(Cc1cc2cc(OC)ccc2[nH]c1=O)C(=O)COc1ccccc1`, the cell count in [1] came out at 348. Further, the inhibition was 4.3% (inactive) in assay [1], -53.3% (inactive) in assay [3], 7.27% (inactive) in [7] and 13.1% (inactive) in assay [8]. Besides, the inhibition of aggregation in assay [2] is -1.9% (inactive). In addition, the nuclei count in assay [2] turned out to be 117%; in assay [3], 125%. For the same compound, the fluorescence slope was -0.505 (inactive) in [4] and 0.00376 (inactive) in assay [6]. Also, the NADPH fluorescence slope in [5] was -5e-05 (inactive).

On to `CCOC(=O)c1ccc(NS(=O)(=O)c2ccc(SC)cc2)cc1`, for which, in [1], the cell count is 643. For the same compound, the inhibition in assay [1] is -9% (inactive); in assay [3] it was -21.6% (inactive); in [7], 13.8% (inactive); in assay [8], 16.1% (inactive). In addition, in [2], the inhibition of aggregation was 4.8% (inactive). The nuclei count is 89% in assay [2] and 88.3% in [3]. The fluorescence slope in assay [4] is -0.48 (inactive); in assay [6], 0.00382 (inactive). The NADPH fluorescence slope in [5] is -4.9e-05 (inactive).

For `CCn1c(=N)n(CC(=O)c2ccco2)c2ccccc21`, the cell count in assay [1] is 407. Further, the inhibition is -11.8% (inactive) in assay [1], 52.9% (active) in assay [3], 4.56% (inactive) in assay [7] and 2.85% (inactive) in assay [8]. Besides, the inhibition of aggregation in assay [2] was 22.6% (inactive). Moreover, the nuclei count worked out at 68% in [2] and 83.4% in [3]. Besides, the fluorescence slope in [4] was -0.391 (inactive). The NADPH fluorescence slope in assay [5] was -5.5e-05 (inactive). The slope in assay [9] is 0.00452 (inactive). Further, the outcome in assay [10] was inactive.

As for `Cc1ccc(C)c(-c2nc3cc(N)ccc3o2)c1`, in [1], the cell count is 407. For the same compound, the inhibition in assay [1] is 12.5% (inactive); in assay [3], -435% (inactive); in assay [7], 4.93% (inactive); in [8], 1.69% (inactive). The inhibition of aggregation in [2] was 20.6% (inactive). In addition, the nuclei count in assay [2] worked out at 97.9%; in [3] it was 124%. Besides, the fluorescence slope is -0.0313 (active) in assay [4] and 0.00545 (inactive) in assay [6]. For the same compound, the NADPH fluorescence slope in assay [5] is -3e-06 (inactive).

Turning to `O=C(Nc1ccc(CN2CCOCC2)cc1)c1cc2ccccc2oc1=O`, in [1], the cell count was found to be 426. The inhibition was 3.6% (inactive) in [1], -218% (inactive) in [3], 0.662% (inactive) in assay [7] and 29.5% (inactive) in assay [8]. Besides, the inhibition of aggregation in assay [2] was -12.6% (inactive). For the same compound, the nuclei count in assay [2] was determined as 118%; in assay [3] it was 146%. For the same compound, the fluorescence slope in assay [4] is -0.53 (inactive); in assay [6], 0.00463 (inactive). Besides, the NADPH fluorescence slope in [5] was -7.9e-05 (inactive).

Turning to `CCOC(=O)C1CCCN(C(=O)c2cc(=O)c3ccccc3o2)C1` (stereo not given), the cell count in assay [1] is 376. Moreover, the inhibition in [1] was -18.9% (inactive); in [3], -38.4% (inactive); in assay [7] it was 14.5% (inactive); in [8], 19.9% (inactive). Besides, the inhibition of aggregation in assay [2] was -28.1% (inactive). The results for the nuclei count in [2] and in assay [3] were 114% and 98.7%, respectively. Besides, the fluorescence slope in assay [4] was -0.426 (inactive); in assay [6], 0.00575 (inactive). In addition, the NADPH fluorescence slope in assay [5] is 2.6e-05 (inactive).

In the case of `COc1ccc(-c2cn3c(C)c(C(=O)Nc4cc(NC(C)=O)ccc4OC)sc3n2)cc1`, in [1], the cell count came to 693. Further, the inhibition in assay [1] was 7.3% (inactive); in assay [3] it was -116% (inactive); in assay [7] it was 42.7% (inactive); in assay [8], 26.4% (inactive). In addition, the inhibition of aggregation in assay [2] was -40.3% (inactive). For the same compound, the nuclei count in [2] turned out to be 59%; in assay [3], 118%. The fluorescence slope in assay [4] was -0.166 (inactive); in assay [6], 0.00656 (inactive). Besides, the NADPH fluorescence slope in [5] was -6.9e-06 (inactive).

With `CC(C)CN1C(=O)c2ccc(C(=O)Nc3nccs3)cc2C1=O`, the cell count in assay [1] was 513. The inhibition in [1] was 8.1% (inactive); in assay [3], -335% (inactive); in assay [7], 13.3% (inactive); in assay [8], 5.57% (inactive). Moreover, the inhibition of aggregation in assay [2] was -20.1% (inactive). The nuclei count in assay [2] was found to be 120%; in assay [3] it was 137%. The fluorescence slope is -0.586 (inactive) in assay [4] and 0.00611 (inactive) in [6]. The NADPH fluorescence slope in assay [5] was -2.9e-06 (inactive).

In the case of `COc1cccc(NC(=O)Cc2nnc(SCC(=O)c3ccccc3)n2C)c1`, in assay [1], the cell count was determined as 454. Also, the inhibition was 9.7% (inactive) in [1], -39.3% (inactive) in assay [3], 3.81% (inactive) in [7] and 10.1% (inactive) in assay [8]. Also, the inhibition of aggregation in assay [2] was -12.5% (inactive). For the same compound, the nuclei count in assay [2] was 88.6%; in [3], 91.8%. Moreover, the fluorescence slope in assay [4] is -0.5 (inactive); in [6] it was 0.0063 (inactive). For the same compound, in assay [5], the NADPH fluorescence slope was 1.7e-05 (inactive).

Turning to `c1ccc(-c2nnc(CN3CCC4(CC3)OCCO4)o2)cc1`, the cell count in assay [1] turned out to be 407. Further, the inhibition in assay [1] is -6.8% (inactive); in assay [3], -27% (inactive); in assay [7] it was 8.62% (inactive); in assay [8] it was 10.2% (inactive). The inhibition of aggregation in [2] was 15.2% (inactive). Besides, the nuclei count in assay [2] was 70.5%; in assay [3] it was 118%. The fluorescence slope in assay [4] is -0.596 (inactive); in assay [6], 0.0059 (inactive). In [5], the NADPH fluorescence slope was 1.6e-05 (inactive).

For the compound `O=C(O)C1CC(=O)N(Cc2ccccc2)C1` (stereo not given), the cell count in assay [1] amounted to 398. For the same compound, the inhibition was -1.8% (inactive) in [1], -43.7% (inactive) in assay [3], 16.7% (inactive) in [7] and 17% (inactive) in assay [8]. Besides, the inhibition of aggregation in [2] is -0.4% (inactive). Also, the nuclei count in [2] worked out at 110%; in assay [3] it was 127%. The fluorescence slope in assay [4] was -0.526 (inactive); in assay [6], 0.00382 (inactive). Also, the NADPH fluorescence slope in assay [5] was -0.00016 (inactive).

Take `COc1ccc2nc(NC(=O)CSc3nnc(-c4ccoc4C)n3C)sc2c1`: in assay [1], the cell count turned out to be 392. Also, the inhibition in [1] was 9.9% (inactive); in assay [3] it was -28.8% (inactive); in assay [7], -11.5% (inactive); in [8], -48.5% (inactive). The inhibition of aggregation in assay [2] is -2.4% (inactive). Further, the nuclei count in assay [2] is 97.8%; in assay [3] it was 104%. Also, the fluorescence slope in assay [4] was -0.563 (inactive); in assay [6], 0.00441 (inactive). In addition, the NADPH fluorescence slope in [5] was -2.5e-05 (inactive).

Take `O=C(CN1C(=O)NC(Cc2ccccc2)C1=O)Nc1ccccc1` (stereo not given): the cell count in assay [1] turned out to be 436. The inhibition is 0% (inactive) in assay [1], -32.2% (inactive) in assay [3], -15.9% (inactive) in [7] and -20.9% (inactive) in assay [8]. The inhibition of aggregation in [2] is 8.9% (inactive). In addition, the nuclei count in assay [2] is 59.4%; in assay [3], 111%. In addition, the figures for the fluorescence slope in assay [4] and in assay [6] were -0.594 (inactive) and 0.00658 (inactive), respectively. Moreover, in [5], the NADPH fluorescence slope is -5.2e-06 (inactive).

For `Clc1ccc(Cl)c(-c2nn3c(COc4ccccc4)nnc3s2)c1`, the cell count in assay [1] was 678. For the same compound, the inhibition is -5% (inactive) in [1], -81.1% (inactive) in assay [3], 23.3% (inactive) in assay [7] and 23.2% (inactive) in [8]. The inhibition of aggregation in assay [2] was -9.4% (inactive). The values for the nuclei count in assay [2] and in assay [3] were 104% and 139%, respectively. Further, the fluorescence slope in assay [4] is -0.546 (inactive); in [6], 0.00451 (inactive). Moreover, in assay [5], the NADPH fluorescence slope was -2.8e-05 (inactive).

These data come from PubChem BioAssay.
